Data reported in paper PMC9049079 (RSC Advances, 2020).

How the values were obtained:
[1] = biological target: T1, α-Glucosidase from Saccharomyces cerevisiae (Saccharomyces cerevisiae, UniProt P53341); assay: α-Glucosidase inhibition assay; type: biochemical
[2] = biological target: T1, α-Glucosidase from Saccharomyces cerevisiae; assay: Inhibitory kinetic analysis; type: biochemical
Summary of the method: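 Enzyme in 100 mM phosphate buffer pH 6.8 at 37 °C with varied pNPG and test compound at 0, 2, 4, 6, 10 μM. Reversibility was tested as rate vs enzyme at 1.35–5.40 × 10−2 μM final. Lineweaver–Burk plots used enzyme at 6.96 × 10−2 μM. Ki came from nonlinear regression to competitive, non-competitive and mixed models. Mean ± SD, n = 3.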

[3] = biological target: T1, α-Glucosidase from Saccharomyces cerevisiae; assay: Fluorescence quenching of α-glucosidase; type: binding; details: for Kq (quenching rate constant): Kq = KSV/τ0, τ0 = 10^−8 s; for Kd: K a (binding constant); for ΔG°: ΔG = ΔH − TΔS
Summary of the method: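 Intrinsic fluorescence quenching: enzyme at 6.96 × 10−2 μM, titrated with test compound (0–1.10 μM final), 5 min equilibration, at 298, 304 and 310 K. Excitation 280 nm, emission 290–500 nm, slits 2.5 nm. Buffer (pH 6.8) and compound blanks were subtracted, with inner-filter correction from absorbance. KSV from linear F0/F vs [Q]. Ka and n from double-log plot. ΔH/ΔS from van't Hoff; ΔG = ΔH − TΔS.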

[4] = van't Hoff plot, 298, 304 and 310 K

T1 sequence (P53341 whole entry): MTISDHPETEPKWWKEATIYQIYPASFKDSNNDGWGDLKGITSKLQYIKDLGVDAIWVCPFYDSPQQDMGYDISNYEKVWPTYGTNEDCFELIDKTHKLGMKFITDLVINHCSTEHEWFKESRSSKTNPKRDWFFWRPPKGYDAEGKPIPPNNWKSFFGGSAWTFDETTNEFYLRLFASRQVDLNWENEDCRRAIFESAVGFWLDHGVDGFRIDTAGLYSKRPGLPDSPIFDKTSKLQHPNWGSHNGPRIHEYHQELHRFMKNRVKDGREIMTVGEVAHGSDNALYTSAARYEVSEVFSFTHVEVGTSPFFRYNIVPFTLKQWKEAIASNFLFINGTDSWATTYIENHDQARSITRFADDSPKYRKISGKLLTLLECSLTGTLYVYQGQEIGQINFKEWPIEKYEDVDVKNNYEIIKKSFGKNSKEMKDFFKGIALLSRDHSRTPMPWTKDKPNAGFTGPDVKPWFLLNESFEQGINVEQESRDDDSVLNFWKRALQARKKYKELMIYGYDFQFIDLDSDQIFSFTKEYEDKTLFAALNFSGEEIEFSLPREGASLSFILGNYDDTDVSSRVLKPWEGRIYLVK

Oc1cc(O)cc(/C=C/c2ccc(O)c(O)c2)c1 [piceatannol, Piceatannol]
IC50 [1]: 4390 ± 740 nM
Ki [2]: 5380 ± 240 nM
type of inhibition (mechanism) ([2]; Lineweaver–Burk plots, piceatannol 0-10 μM): non-competitive
reversibility of inhibition ([2]; plots of υ versus [α-glucosidase], piceatannol 0-10 μM): reversible
Kq (quenching rate constant) ([3]; 298 K): 5.02e+13 M⁻¹ s⁻¹
Kq (quenching rate constant) ([3]; 304 K): 7.01e+13 M⁻¹ s⁻¹
Kq (quenching rate constant) ([3]; 310 K): 1.604e+14 M⁻¹ s⁻¹
Kd ([3]; T 298 K): 2030 nM
Kd ([3]; T 304 K): 1380 nM
Kd ([3]; T 310 K): 739 nM
K SV (Stern–Volmer quenching constant) ([3]; T 298 K): 5.02 ± 0.039 ×10^5 L mol^−1
n (number of binding sites per α-glucosidase molecule) ([3]; T 298 K): 1.17 ± 0.057
ΔG° ([3]; T 298 K): -7.741 ± 2.3 kcal/mol
K SV (Stern–Volmer quenching constant) ([3]; T 304 K): 7.01 ± 0.032 ×10^5 L mol^−1
n (number of binding sites per α-glucosidase molecule) ([3]; T 304 K): 1.16 ± 0.045
ΔG° ([3]; T 304 K): -8.207 ± 2.3 kcal/mol
K SV (Stern–Volmer quenching constant) ([3]; T 310 K): 16.04 ± 0.049 ×10^5 L mol^−1
n (number of binding sites per α-glucosidase molecule) ([3]; T 310 K): 1.32 ± 0.017
ΔG° ([3]; T 310 K): -8.676 ± 2.3 kcal/mol
ΔH° [3, 4]: 15.43 ± 2.31 kcal/mol
ΔS° [3, 4]: 325.31 ± 31.80 J mol^−1 K^−1
